Results published in PubChem BioAssay.
Active and inactive are the calls of the source.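 The calls were made as follows, unless noted: active = viability at or under a set limit in both replicates, limit being median viability minus 3 SD (cut at about 48% in these data, passing the limit was not always enough); inconclusive = at or under the limit in just one replicate; inactive = at or above the limit in both replicates.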

Key:
[1] = Her2 expression decrease, cell viability multiplex – SKBR3 breast tumor cells, AlphaScreen, ATP viability, primary screen (AID 461;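 active = Her2 level under about 52% in both replicate screens, with viability over 70% of control, limit read from the data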;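 as to Her2 level: lower value means less Her2 protein in the cells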;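 as to viability: percent of carrier control wells set as 100% viability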); details: SKBR3 Her2 protein level, 18-24 h, measured here: SKBR3 viability, ATP luminescence, at 10 µM
[2] = biological target: Receptor tyrosine-protein kinase erbB-2 (Homo sapiens) (UniProt P04626); assay: as above; details: 18-24 h, at 10 µM, stronger effect = lower value
Receptor tyrosine-protein kinase erbB-2 (Homo sapiens), sequence (P04626 whole entry, looked up): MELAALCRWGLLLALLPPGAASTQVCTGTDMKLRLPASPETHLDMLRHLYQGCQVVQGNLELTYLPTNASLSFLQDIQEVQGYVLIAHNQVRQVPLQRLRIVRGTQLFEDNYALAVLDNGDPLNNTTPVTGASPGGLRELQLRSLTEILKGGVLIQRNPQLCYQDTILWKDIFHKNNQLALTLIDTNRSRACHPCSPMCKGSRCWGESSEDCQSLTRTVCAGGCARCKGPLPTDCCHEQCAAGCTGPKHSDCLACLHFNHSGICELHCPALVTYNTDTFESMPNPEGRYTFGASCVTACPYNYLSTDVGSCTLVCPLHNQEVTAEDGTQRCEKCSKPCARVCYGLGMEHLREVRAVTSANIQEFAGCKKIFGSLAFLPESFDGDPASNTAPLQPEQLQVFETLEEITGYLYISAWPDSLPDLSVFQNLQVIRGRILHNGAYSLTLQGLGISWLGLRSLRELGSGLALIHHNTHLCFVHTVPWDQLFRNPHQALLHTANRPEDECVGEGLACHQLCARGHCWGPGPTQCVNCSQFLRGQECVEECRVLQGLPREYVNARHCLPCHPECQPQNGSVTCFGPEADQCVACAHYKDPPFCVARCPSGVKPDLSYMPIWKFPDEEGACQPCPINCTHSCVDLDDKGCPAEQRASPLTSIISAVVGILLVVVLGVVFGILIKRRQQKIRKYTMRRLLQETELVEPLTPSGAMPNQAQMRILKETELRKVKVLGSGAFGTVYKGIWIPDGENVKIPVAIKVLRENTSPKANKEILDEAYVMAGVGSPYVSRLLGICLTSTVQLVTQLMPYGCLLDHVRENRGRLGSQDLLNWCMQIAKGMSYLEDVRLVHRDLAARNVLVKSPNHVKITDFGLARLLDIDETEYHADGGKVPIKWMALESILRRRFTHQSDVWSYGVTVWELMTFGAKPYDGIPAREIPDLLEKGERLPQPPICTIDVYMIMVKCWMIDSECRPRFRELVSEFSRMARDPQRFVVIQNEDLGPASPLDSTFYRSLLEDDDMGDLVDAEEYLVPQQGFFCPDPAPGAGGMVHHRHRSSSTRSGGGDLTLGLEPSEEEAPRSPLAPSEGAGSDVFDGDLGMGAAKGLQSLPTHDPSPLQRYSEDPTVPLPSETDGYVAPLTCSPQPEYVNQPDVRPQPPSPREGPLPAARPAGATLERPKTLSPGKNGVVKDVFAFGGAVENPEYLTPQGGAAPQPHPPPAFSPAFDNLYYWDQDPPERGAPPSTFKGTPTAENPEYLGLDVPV

[3] = reduced viability of SK-BR-3 breast cancer cells – cell-based, 24 h, human, pilot screen (AID 572;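 active = viability at or below 10% of carrier control in both of two separate runs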;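 also: compound exposure lasted between 18 and 24 h rather than exactly 24 h; 100% = carrier-treated control wells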); details: SK-BR-3 viability, CellTiter-Glo luminescence, at 10 µM, stronger effect = lower value
[4] = HUVEC growth inhibition – cell-based, human, primary screen (AID 575;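 active = viability at or below 30% in both replicate assays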;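 also: 100% = median of untreated cell wells with 0.1% DMSO on each plate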); details: HUVEC proliferation, CellTiter-Glo luminescence, 72 h; at 10 µM; stronger effect = lower value
Method in brief: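 Test system: primary human umbilical vein endothelial cells. Quantity: 1250 cells/well. Compound: single 10 µM dose, 0.1% DMSO, from 5x medium stock. Timing: 72 h treatment at 37 °C. Detection: ATP-based CellTiter-Glo luminescent read. Benchmarks: vehicle and MePR control wells. Format: 384-well plates coated with collagen.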

[5] = H69AR cell proliferation blockers – human, duplicate replicates, primary screen (AID 580); details: H69AR lung tumor cells viability, ATP luminescence, 72 h; at 10 µM; stronger effect = lower value;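 also: 100% = mean luminescence of untreated wells and 0% = no signal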
[6] = MRP1 drug-resistance reversers in H69AR cells – cell-based, doxorubicin co-treatment, pilot screen (AID 601;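 active = viability loss from added drug above about 55%, and viability with drug at most 40%, in both replicates, limit read from the data, passing the limit was not always enough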); details: CellTiter-Glo, 72 h, at 10 µM; for differential viability (reversal): stronger effect = higher value
[7] = yeast transport mutant growth inhibition pilot in 384-well plates, post-Golgi transport modulator project (AID 636; in the data active = inhibition above about 31%); details: absorbance 615 nm, about 18 h, stronger effect = higher value
[8] = growth suppression of yeast trafficking mutant, preliminary HTS, modulators of trafficking downstream of Golgi apparatus project, 1536-format plate, OD 615 nm (AID 637; in the data active = inhibition above about 30%); details: yeast transport mutant growth, absorbance 615 nm, 18 h; stronger effect = higher value
[9] = H69AR cells + 2 uM doxorubicin, measured here: viability with 2 uM doxorubicin, stronger effect = lower value
[10] = H69AR cells, compound alone cytotoxicity

| Structure (SMILES) | viability [1] | Her2 level [2] | viability [3] | viability [4] | viability [5] | differential viability (reversal) ([6]; H69AR cells + 2 uM doxorubicin) | viability [6, 9] | viability [6, 10] | inhibition [7] | inhibition [8] |
| --- | --- | --- | --- | --- | --- | --- | --- | --- | --- | --- |
| CCCC(C(=O)NCc1ccco1)N(C(=O)CNS(=O)(=O)c1ccc(Cl)cc1)C1CCCC1 (stereo not given) | 122% | 91% (inactive) | 122% (inactive) | 74.1% (inactive) | 82.7% (inactive) | -4.13% (inactive) | 86.8% | 82.7% | -0.13% (inactive) | 3.55% (inactive) |
| O=C(CN(C(=O)CCNC(=O)c1ccco1)c1ccccc1)NC1CCCC1 | 93% | 112% (inactive) | 93% (inactive) | 103% (inactive) | 93.5% (inactive) | -5.44% (inactive) | 98.9% | 93.5% | 2.53% (inactive) | 33.5% (active) |
| CCCC(O)(CCN(C)C)c1ccc(OC)cc1 (stereo not given) | 89% | 79.5% (inactive) | 89% (inactive) | 98.5% (inactive) | 88.3% (inactive) | 4.26% (inactive) | 84% | 88.3% | -0.26% (inactive) | 0.48% (inactive) |
| CC1CCN(C(=O)C2CCN(S(=O)(=O)c3cnc[nH]3)CC2)CC1 | 98% | 93% (inactive) | 98% (inactive) | 96.5% (inactive) | 103% (inactive) | 7.72% (inactive) | 95.3% | 103% | -4.61% (inactive) | 3.87% (inactive) |
| C=CCN1C(=O)C2(c3ccccc31)C1CCCC=C1C(C#N)=C(N)C2(C#N)C#N (stereo not given) | 81% | 82% (inactive) | 81% (inactive) | 62.7% (inactive) | 76.4% (inactive) | -13.9% (inactive) | 90.3% | 76.4% | 2.53% (inactive) | 26.8% (inactive) |
| COc1ccc(N2CCN(Cc3nc4c(c(=O)[nH]c(=O)n4C)n3CC(C)=O)CC2)cc1 | 98.5% | 102% (inactive) | 98.5% (inactive) | 101% (inactive) | 95.4% (inactive) | 10.4% (inactive) | 84.9% | 95.4% | 0% (inactive) | 0.17% (inactive) |
| Cc1oc(-c2ccccc2)cc1C(N)=O | 103% | 78.5% (inactive) | 103% (inactive) | 92.3% (inactive) | 100% (inactive) | 20% (inactive) | 80.3% | 100% | -0.79% (inactive) | -2.9% (inactive) |
| COc1ccc2c(c1)C(C)=CC(C)(C)N2C(=O)CSc1nnc(-c2ccc(C)cc2)o1 | 98.5% | 99% (inactive) | 98.5% (inactive) | 53.2% (inactive) | 93.9% (inactive) | 2.13% (inactive) | 91.8% | 93.9% | 31% (active) | -1% (inactive) |
| CNC(=O)CN(C#N)c1nc(N(C)C)nc(N(C)C)n1 | 104% | 112% (inactive) | 104% (inactive) | 98.5% (inactive) | 92.8% (inactive) | 2.61% (inactive) | 90.2% | 92.8% | -4.93% (inactive) | -6.77% (inactive) |
| Cn1c(SCC(=O)Nc2ccc3c(c2)OCO3)nnc1-c1cnccn1 | 106% | 82.5% (inactive) | 106% (inactive) | 93.5% (inactive) | 94.6% (inactive) | 6.5% (inactive) | 88.1% | 94.6% | -6.05% (inactive) | 2.33% (inactive) |
| COc1cc2c(=O)n(Cc3ccccc3)c(=O)n(CC(=O)NCc3ccco3)c2cc1OC | 126% | 83% (inactive) | 126% (inactive) | 95.4% (inactive) | 86.2% (inactive) | -0.76% (inactive) | 87% | 86.2% | -8% (inactive) | -3.65% (inactive) |
| Cc1ccc(C2c3sc(=O)[nH]c3SC3C(=O)NC(=O)C32)cc1 (stereo not given) | 94% | 87% (inactive) | 94% (inactive) | 111% (inactive) | 105% (inactive) | 6.17% (inactive) | 99.2% | 105% | -5.62% (inactive) | -4.29% (inactive) |
| CCn1nnc(-c2ccccc2NC(=O)c2ccc(-n3cnnn3)cc2)n1 | 95.5% | 87% (inactive) | 95.5% (inactive) | 67.7% (inactive) | 75.7% (inactive) | 1.74% (inactive) | 73.9% | 75.7% | -0.79% (inactive) | 1.15% (inactive) |
| O=C(NC1CCS(=O)(=O)C1)c1c(NC(=O)C2COc3ccccc3O2)sc2c1CCCC2 (stereo not given) | 67% | 69.5% (inactive) | 67% (inactive) | 45.3% (inactive) | 38.3% (active) | 2.25% (inactive) | 36% | 38.3% | -4.67% (inactive) | -1.61% (inactive) |
| CCOc1ccc(NC(=O)CSc2nnnn2CC(=O)O)cc1 | 104% | 98% (inactive) | 104% (inactive) | 96% (inactive) | 95.7% (inactive) | -4.13% (inactive) | 99.8% | 95.7% | -3.16% (inactive) | -5.65% (inactive) |
| Cc1ccc(NC(=O)CS(=O)CC(=O)NCC2CCCO2)cc1 (stereo not given) | 96.5% | 120% (inactive) | 96.5% (inactive) | 103% (inactive) | 96.8% (inactive) | 7.8% (inactive) | 89% | 96.8% | -1.62% (inactive) | 25% (inactive) |

| Structure (SMILES) | viability [1] | Her2 level [2] | viability [3] | viability [4] | viability [5] | differential viability (reversal) ([6]; H69AR cells + 2 uM doxorubicin) | viability [6, 9] | viability [6, 10] | inhibition [7] | inhibition [8] |
| --- | --- | --- | --- | --- | --- | --- | --- | --- | --- | --- |
| C=CCOc1nc(N2CCCC2)nc(N2CCCC2)n1 | 89% | 91% (inactive) | 89% (inactive) | 83.1% (inactive) | 92.7% (inactive) | 11.6% (inactive) | 81.1% | 92.7% | -3.55% (inactive) | -2% (inactive) |
| OCCNCC(O)Cn1ccc2ccccc21 (stereo not given) | 118% | 94.5% (inactive) | 118% (inactive) | 107% (inactive) | 88.6% (inactive) | 0.01% (inactive) | 88.6% | 88.6% | -3.77% (inactive) | -0.16% (inactive) |
| Cc1cc(NC(=O)COC(=O)C2COc3ccccc3O2)no1 (stereo not given) | 110% | 95.5% (inactive) | 110% (inactive) | 104% (inactive) | 96.7% (inactive) | 11% (inactive) | 85.7% | 96.7% | -4.61% (inactive) | -5% (inactive) |
| Cc1ccc(N2CC(C(=O)N3CCN(C(=O)c4ccco4)CC3)CC2=O)cc1 (stereo not given) | 96.5% | 91% (inactive) | 96.5% (inactive) | 104% (inactive) | 96.1% (inactive) | -1.97% (inactive) | 98.1% | 96.1% | 0.39% (inactive) | -1.29% (inactive) |
| O=C(NCc1cccs1)C1CCN(S(=O)(=O)c2cccs2)CC1 | 103% | 89% (inactive) | 103% (inactive) | 89.8% (inactive) | 102% (inactive) | 26.9% (inactive) | 74.6% | 102% | -5.19% (inactive) | -4.29% (inactive) |
| CC(C(=O)N1CCOCC1)N1c2cccc3cccc(c23)S1(=O)=O (stereo not given) | 101% | 91.5% (inactive) | 101% (inactive) | 100% (inactive) | 93.5% (inactive) | 0.905% (inactive) | 92.6% | 93.5% | -2.76% (inactive) | 5.57% (inactive) |
| CCCc1nn(CCc2ccccn2)c(N)c1CC | 114% | 91% (inactive) | 114% (inactive) | 89.4% (inactive) | 96.5% (inactive) | 3.08% (inactive) | 93.5% | 96.5% | -6% (inactive) | 0.66% (inactive) |
| Cn1c2ccccc2c2ncn(CCCN3CCOCC3)c(=O)c21 | 89% | 93% (inactive) | 89% (inactive) | 101% (inactive) | 94.6% (inactive) | 1.77% (inactive) | 92.9% | 94.6% | -7.6% (inactive) | -7.94% (inactive) |
| CCOc1ccc2[nH]c(=O)c(CN(Cc3ccccc3)C(=O)N3CCCC3)cc2c1 | 100% | 77% (inactive) | 100% (inactive) | 78.4% (inactive) | 82.1% (inactive) | 1.97% (inactive) | 80.1% | 82.1% | -2.5% (inactive) | -1.9% (inactive) |
| Cc1cccc(COc2ccc(/C(O)=C3\C(=O)C(=O)N(CCN(C)C)C3c3ccncc3)cc2)c1 (stereo not given) | 108% | 94% (inactive) | 108% (inactive) | 105% (inactive) | 97.3% (inactive) | -3.29% (inactive) | 101% | 97.3% | -2.11% (inactive) | 3.28% (inactive) |
| O=C(CSc1ncc(-c2ccc(F)cc2)[nH]1)N1CCCCC1 | 91% | 124% (inactive) | 91% (inactive) | 92.6% (inactive) | 91.3% (inactive) | 2.38% (inactive) | 89% | 91.3% | -2.95% (inactive) | 0% (inactive) |
| COc1ccc(OCc2cccc(C(=O)O)c2)cc1 | 105% | 78.5% (inactive) | 105% (inactive) | 75.7% (inactive) | 88.1% (inactive) | 7.06% (inactive) | 81% | 88.1% | -4.47% (inactive) | 0.91% (inactive) |
| O=C1C(Cl)=C(N2CCOCC2)C(=O)N1CCc1ccccc1 | 104% | 84% (inactive) | 104% (inactive) | 89.3% (inactive) | 71.3% (inactive) | 0.02% (inactive) | 71.3% | 71.3% | -6.27% (inactive) | -1.11% (inactive) |
| CCN1CCN(S(=O)(=O)Cc2ccccc2)CC1 | 116% | 114% (inactive) | 116% (inactive) | 105% (inactive) | 91.4% (inactive) | -0.695% (inactive) | 92.1% | 91.4% | 1.62% (inactive) | 12.9% (inactive) |
| O=C(Nc1ccccc1-c1ccccc1)NC1CCN(CC(=O)N2CCOCC2)CC1 | 98% | 103% (inactive) | 98% (inactive) | 91.7% (inactive) | 99.3% (inactive) | 7.87% (inactive) | 91.4% | 99.3% | -2.34% (inactive) | -3.11% (inactive) |
| COC(=O)c1ccc(NC(=O)CN2CCN(c3ccc(Cl)cc3)CC2)cc1 | 96.5% | 100% (inactive) | 96.5% (inactive) | 104% (inactive) | 96.1% (inactive) | -0.5% (inactive) | 96.6% | 96.1% | 0.13% (inactive) | 12.9% (inactive) |
